Drawing on ChEMBL document CHEMBL1255332, “Isobolographic analysis of pharmacodynamic interactions between antifungal agents and ciprofloxacin against Candida albicans and Aspergillus fumigatus” (Antimicrob Agents Chemother, 2008), this text covers EC50 and MIC for 3 compounds.

≈ marks a conversion by molar mass, not a printed value.

Format in all cases: functional, organism-based
The test system of assay [1] is Candida albicans. The experiment in a line: Antifungal activity against Candida albicans CA362 by spectrophotometry. The method, boiled down: (§1)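 Clinical C. albicans blastoconidia came from 1- to 2-day Sabouraud cultures, with a final inoculum of 5 × 10^2 to 2.5 × 10^3 CFU/ml in RPMI 1640 buffered to pH 7 with 0.165 M MOPS. Incubation was 37°C for 24 h. A405 was corrected against a conidium-free plate and expressed as % of drug-free control, and an Emax model was fitted for EC50. Three replicates.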

Assay [2] concerns Aspergillus fumigatus. The experiment in a line: Antifungal activity against Aspergillus fumigatus AF2025 spectrophotometry. The method, boiled down: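 Conidia from 5–7-day Sabouraud agar cultures were adjusted to 80–82% transmittance at 530 nm, giving a final 0.4 × 10^4 to 5 × 10^4 CFU/ml in RPMI 1640 buffered at pH 7 with 0.165 M MOPS. They were tested in a checkerboard alone or with ciprofloxacin for 24 h at 37°C. A405 was converted to % of drug-free growth after background subtraction, an Emax model was fitted, and each test was run in triplicate.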

Assay [3] concerns Candida albicans. The experiment in a line: Antifungal activity against Candida albicans CA5685 by spectrophotometry. The method, boiled down:
as §1

Assay [4] has as its system Aspergillus fumigatus. Kind of assay: Antifungal activity against Aspergillus fumigatus AF2350 by spectrophotometry. In outline: (§2)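 Clinical A. fumigatus conidia were harvested from 5- to 7-day Sabouraud cultures, with a final inoculum of 0.4 × 10^4 to 5 × 10^4 CFU/ml in RPMI 1640 (0.165 M MOPS, pH 7). Incubation was 37°C for 24 h. Growth at 405 nm, background-subtracted, was expressed as % of drug-free control, and an Emax model was fitted to give EC50. Three replicates.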

Assay [5] relates to Candida albicans. The experiment in a line: Antifungal activity against Candida albicans CA8621 by spectrophotometry. In outline: as §1
Assay [6] has as its system Aspergillus fumigatus. Kind of assay: Antifungal activity against Aspergillus fumigatus AF4215 spectrophotometry. In outline:
as §2

As a reminder, the EC50 is the concentration that produces a half-maximal response. As usually defined, the MIC is the least concentration at which growth counts as inhibited. Low readings indicate inhibition by little substance, high ones a need for much substance. As to `C[C@@H]1[C@H](O)[C@@H](C)/C=C/C=C/C=C/C=C/C=C/C=C/C=C/[C@H](O[C@@H]2O[C@H](C)[C@@H](O)[C@H](N)[C@@H]2O)C[C@@H]2O[C@](O)(C[C@@H](O)C[C@@H](O)[C@H](O)CC[C@@H](O)C[C@@H](O)CC(=O)O[C@H]1C)C[C@H](O)[C@H]2C(=O)O` [AMPHOTERICIN B], the EC50 stood at 0.25 µg/mL (≈ 0.271 µM) with Candida albicans [1] and 0.5 µg/mL (≈ 0.541 µM) in the assay with Aspergillus fumigatus [2]. In addition, the MIC against Candida albicans [1] is 0.125 µg/mL (≈ 0.135 µM); with Aspergillus fumigatus [2], 0.5 µg/mL (≈ 0.541 µM).
In the assay with Candida albicans [3], `CC[C@H](C)C[C@H](C)CCCCCCCCC(=O)N[C@H]1C[C@@H](O)[C@@H](NCCN)NC(=O)[C@@H]2[C@@H](O)CCN2C(=O)[C@H]([C@H](O)CCN)NC(=O)[C@H]([C@H](O)[C@@H](O)c2ccc(O)cc2)NC(=O)[C@@H]2C[C@@H](O)CN2C(=O)[C@H]([C@@H](C)O)NC1=O` [CASPOFUNGIN] came in with a 50% effective concentration (EC50) of 0.59 µg/mL (≈ 0.54 µM) and an MIC of 1 µg/mL (≈ 0.915 µM). In the assay with Aspergillus fumigatus [4], this compound displayed an EC50 of 28.8 µg/mL (≈ 26.3 µM) and an MIC of 128 µg/mL (≈ 117 µM).
In the assay on Candida albicans [5], `OC(Cn1cncn1)(Cn1cncn1)c1ccc(F)cc1F` [FLUCONAZOLE] came in with an EC50 of 0.09 µg/mL (≈ 0.294 µM) and an MIC of 0.125 µg/mL (≈ 0.408 µM). In the assay with Aspergillus fumigatus [6], this compound yielded an EC50 of 0.18 µg/mL (≈ 0.588 µM) and an MIC of 0.5 µg/mL (≈ 1.63 µM).
